Series [1] addresses T1, Cannabinoid receptor 2 (Homo sapiens, UniProt P34972). The experiment in a line: Displacement of [3H]-CP55,940 from human CB2 receptor expressed in CHO membranes after 1 hr by liquid scintillation counting. Type of series: cell membranes. The method, boiled down:
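0.5 nM [3H]-CP-55,940 on 6 µg hCB2-CHO membranes in 20 mM Hepes, 5 mM MgCl2, 1 mM EDTA, 0.3% BSA, pH 7.4, 1 h at 30 °C. Filtered over GF/C and counted by scintillation. Nonspecific binding with 5 µM (R)-(+)-WIN 55,212-2; DMSO <0.1%. Screened first at 10 µM; Ki by nonlinear regression of competition curves where displacement >60%; ≥4 experiments in duplicate.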
(Loss of bound radioactivity is the signal in a displacement assay; it reports binding, not function.)

For a further series, the species on record is Homo sapiens. Put plainly: Selectivity ratio of Ki for human CB1 receptor expressed in CHO membranes to Ki for human CB2 receptor expressed in CHO membranes. Type of series: cell membranes.
For another series, the target named is Cannabinoid receptor 1 (Homo sapiens, UniProt P21554). The experiment in a line: Displacement of [3H]-SR141716A from human CB1 receptor expressed in CHO membranes after 1 hr by liquid scintillation counting. Type of series: cell membranes.
Series [2] has as its target T1, Cannabinoid receptor 2. The experiment in a line: Agonist activity at human CB2 receptor expressed in CHO membranes assessed as [35S]-GTPgammaS binding after 1 hr. Type of series: functional, cell membranes. The method, boiled down: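 hCB2-CHO membranes (10 µg protein) in 20 mM Hepes, 10 mM MgCl2, 100 mM NaCl, 0.1% BSA, pH 7.4, with 30 µM GDP. Started with 0.1 nM [35S]-GTPγS (final) and run 1 h at 30 °C, then filtered and counted. Nonspecific binding taken with 100 µM Gpp(NH)p; basal activity set at 100%. EC50 and Emax by nonlinear regression, ≥4 experiments in duplicate.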
(GTPγS is a poorly hydrolysed GTP analogue; its binding reports G protein activation.)

For the next series, the system named is HT-29. The experiment in a line: Antiproliferative activity against human HT-29 cells at 10 uM after 72 hrs by MTS assay. Type of series: cell-based. The note with it: ht-29, 72 h. In outline: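 HT29 cells grown in DMEM-Glutamax with 10% FBS and penicillin/streptomycin, 37 °C, 5% CO2. Plated at 3000 cells/well in triplicate, left 24 h, then exposed to 10 µM compound (<0.1% DMSO) for 72 h. Growth read by colorimetric MTS reduction to formazan, given as % proliferation inhibition; ≥4 experiments in duplicate.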
A general note: Tetrazolium dyes change colour on reduction, which living cells bring about.

For series [3], the system named is Mus musculus. The experiment in a line: Anticolitis activity in DSS-induced acute colitis C57/Bl6 mouse model assessed as reduction in ratio of Kc mRNA to POLR2A mRNA level at 10 mg/kg, ip qd for 7 days measured after 7 days by RT-PCR analysis (reference value: 68.9 +/-9.8 no unit ). Type of series: functional. Conditions: route intraperitoneal.
Series [4] relates to Mus musculus. The experiment in a line: Anticolitis activity in DSS-induced acute colitis C57/Bl6 mouse model assessed as effect on TNF-alpha levels at 10 mg/kg, ip qd for 7 days measured after 7 days by RT-PCR analysis relative to vehicle-treated control. Type of series: functional, organism-based. Further details: dose 10 mg/kg.
The test system of series [5] is Mus musculus. Put plainly: Anticolitis activity in DSS-induced acute colitis C57/Bl6 mouse model assessed as reduction in disease activity index at 10 mg/kg, ip qd for 7 days measured after 7 days relative to vehicle-treated control. Type of series: functional, organism-based. Further details: dose 10 mg/kg.
The subject of series [6] is Mus musculus. Put plainly: Toxicity in DSS-induced acute colitis C57/Bl6 mouse model assessed as rovert reactions at 10 mg/kg, ip qd for 7 days measured after 7 days. Type of series: organism-based. Also on record: dose 10 mg/kg, route intraperitoneal. The note with it: in vivo, 168 h.
The subject of series [7] is Mus musculus. The experiment in a line: Anticolitis activity in DSS-induced acute colitis C57/Bl6 mouse model assessed as change in body weight at 10 mg/kg, ip qd for 7 days measured after 7 days (reference value: 83.1 +/- 2.2 %). Type of series: functional. Conditions: route intraperitoneal.
Series [8] relates to Mus musculus. Put plainly: Anticolitis activity in DSS-induced acute colitis C57/Bl6 mouse model assessed as reduction in colon inflammation at 10 mg/kg, ip qd for 7 days measured after 7 days by histological analysis relative to vehicle-treated control. Type of series: functional, organism-based. Also on record: dose 10 mg/kg. In outline:
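In DSS-colitic male C57BL6 mice given 10 mg/kg ip daily for 7 days in cyclodextrin vehicle, May-Grünwald-Giemsa-stained distal colon sections were scored for inflammatory infiltrate (0–3) and tissue damage (0–3), n = 10.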

Series [9] concerns Mus musculus. The experiment in a line: Anticolitis activity in DSS-induced acute colitis C57/Bl6 mouse model assessed as increase in colon length at 10 mg/kg, ip qd for 7 days measured after 7 days (reference value: 4.6 +/- 0.2 cm). The note with it: route intraperitoneal. Type of series: functional.
Series [10] concerns Mus musculus. The experiment in a line: Anticolitis activity in DSS-induced acute colitis C57/Bl6 mouse model assessed as reduction in ratio of IL-1beta mRNA to POLR2A mRNA level at 10 mg/kg, ip qd for 7 days measured after 7 days by RT-PCR analysis (reference value: 105.1 +/-17.0 no unit ). Type of series: functional. The note with it: route intraperitoneal.

Activity calls are given as the source filed them. The calls are words filed in the database; no cut-off is given here.

T1 sequence (P34972 whole entry): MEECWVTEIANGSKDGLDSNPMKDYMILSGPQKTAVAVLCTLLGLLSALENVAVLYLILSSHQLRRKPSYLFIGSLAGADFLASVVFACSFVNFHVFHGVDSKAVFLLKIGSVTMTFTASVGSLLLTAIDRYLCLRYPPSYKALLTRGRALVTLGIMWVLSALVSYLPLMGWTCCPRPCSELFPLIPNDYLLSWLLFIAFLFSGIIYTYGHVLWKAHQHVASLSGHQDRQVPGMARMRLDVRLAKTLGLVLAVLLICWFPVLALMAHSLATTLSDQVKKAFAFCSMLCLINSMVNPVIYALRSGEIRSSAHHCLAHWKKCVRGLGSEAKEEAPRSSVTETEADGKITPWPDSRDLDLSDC
Cannabinoid receptor 1, sequence (P21554 whole entry, looked up): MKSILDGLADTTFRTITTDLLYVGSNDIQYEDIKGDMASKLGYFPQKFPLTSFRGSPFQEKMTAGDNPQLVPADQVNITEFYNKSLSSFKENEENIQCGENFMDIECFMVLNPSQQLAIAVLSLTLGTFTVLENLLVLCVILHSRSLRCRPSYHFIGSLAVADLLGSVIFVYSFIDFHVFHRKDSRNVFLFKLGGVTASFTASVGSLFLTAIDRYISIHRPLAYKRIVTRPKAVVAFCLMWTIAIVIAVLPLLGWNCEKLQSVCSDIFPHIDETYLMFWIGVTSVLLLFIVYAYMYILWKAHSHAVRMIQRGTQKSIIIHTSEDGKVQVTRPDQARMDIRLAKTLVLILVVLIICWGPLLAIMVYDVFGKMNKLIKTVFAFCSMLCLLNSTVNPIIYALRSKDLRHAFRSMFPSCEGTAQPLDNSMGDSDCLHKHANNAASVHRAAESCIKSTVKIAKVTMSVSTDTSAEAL

In general, Ki refers to the equilibrium dissociation constant of an inhibitor or competing ligand from its target. Low values mean tighter binding, high ones weaker binding. With `CCCCCOc1cccc(-c2cc(C(=O)NC34CC5CC(CC(C5)C3)C4)no2)c1`, the Ki on Cannabinoid receptor 2 [1] is > 1000 nM.
Regarding `CCOc1ccccc1-c1cc(C(=O)NC23CC4CC(CC(C4)C2)C3)no1`, the Ki on Cannabinoid receptor 2 [1] was > 1000 nM.
As a reminder, the EC50 is the concentration at which the effect is half-maximal. As to `CCCOc1ccccc1-c1cc(C(=O)NC23CC4CC(CC(C4)C2)C3)no1`, in the series listed under Homo sapiens, the Ratio Ki is > 12. Besides, the Ki was > 1000 nM at Cannabinoid receptor 1 and 79.6 nM on Cannabinoid receptor 2 [1]. Besides, the EC50 on Cannabinoid receptor 2 [2] is 2.21 nM. In the series with HT-29, this compound registered an Activity of 8%.
Regarding `COc1ccccc1-c1cc(C(=O)NC23CC4CC(CC(C4)C2)C3)no1`, the Ratio Ki in the series listed under Homo sapiens is > 42. Besides, the Ki was > 3000 nM on Cannabinoid receptor 1 and 70.1 nM on Cannabinoid receptor 2 [1]. Also, at Cannabinoid receptor 2 [2], the EC50 amounted to 2.56 nM.
With `CCCCCOc1ccccc1-c1cc(C(=O)Nc2ccccc2)no1`, the Ki on Cannabinoid receptor 2 [1] was > 1000 nM.
Consider `CCCCCCOc1ccccc1-c1cc(C(=O)NC23CC4CC(CC(C4)C2)C3)no1`, for which the Ratio Ki in the series filed under Homo sapiens is > 98. Moreover, the Ki on Cannabinoid receptor 1 is > 3000 nM; at Cannabinoid receptor 2 [1] it was 30.5 nM. Besides, the EC50 at Cannabinoid receptor 2 [2] is 3.4 nM. The Activity in the series on HT-29 was determined as 17%.
With `CCCCCOc1ccccc1-c1cc(C(=O)NC2CC2)no1`, at Cannabinoid receptor 2 [1], the Ki is > 1000 nM.
`CCCCCOc1ccccc1-c1cc(C(=O)NC23CC4CC(CC(C4)C2)C3)no1`: the Ratio Ki in the series filed under Homo sapiens is > 83. The Ki on Cannabinoid receptor 1 was > 3000 nM; at Cannabinoid receptor 2 [1] it was 36 nM. Moreover, on Cannabinoid receptor 2 [2], the EC50 turned out to be 2.9 nM. The same compound gave an Activity in the series on HT-29 of 0%.
`CCCCCOc1ccc(-c2cc(C(=O)NC34CC5CC(CC(C5)C3)C4)no2)cc1`: at Cannabinoid receptor 2 [1], the Ki is > 1000 nM.
Take `CCCCCOc1ccccc1-c1cc(C(=O)NC2CCC2)no1`: the Ratio Ki in the series listed under Homo sapiens was > 2. The Ki was > 1000 nM on Cannabinoid receptor 1 and 412 nM on Cannabinoid receptor 2 [1]. Also, the EC50 on Cannabinoid receptor 2 [2] turned out to be 4.4 nM. The compound further displayed an Activity with HT-29 of 46%.
In the case of `CCCCCCCOc1ccccc1-c1cc(C(=O)NC23CC4CC(CC(C4)C2)C3)no1`, the Ki on Cannabinoid receptor 2 [1] is > 1000 nM.
Consider `CCCCCOc1ccccc1-c1cc(C(=O)NC2CCCCCCC2)no1`, for which, in the series filed under Homo sapiens, the Ratio Ki is > 40. In addition, the values for the Ki at Cannabinoid receptor 1 and on Cannabinoid receptor 2 [1] were > 3000 nM and 73.5 nM, respectively. At Cannabinoid receptor 2 [2], the EC50 worked out at 1.8 nM. Also, the Activity in the series with HT-29 is on record as 17%.
On to `O=C(NCC12CC3CC(CC(C3)C1)C2)c1cc(-c2ccccc2)on1`, for which, on Cannabinoid receptor 2 [1], the Ki was > 1000 nM.
On to `CCCCCOc1ccccc1-c1cc(C(=O)Nc2nnc(C)s2)no1`, for which the Ki at Cannabinoid receptor 2 [1] was > 3000 nM.
In the case of `CCCCCOc1ccccc1-c1cc(C(=O)NN2CCCCC2)no1`, the affinity at Cannabinoid receptor 2 [1] corresponds to a Ki of 600 nM. This counts as sub-micromolar.
Regarding `CCCCCOc1ccccc1-c1cc(C(=O)NCc2ccccc2)no1`, on Cannabinoid receptor 2 [1], the Ki is > 3000 nM.
In the case of `CCCCCOc1ccccc1-c1cc(C(=O)NC2CCCC2)no1`, the Ratio Ki in the series filed under Homo sapiens is > 16. Besides, the Ki at Cannabinoid receptor 1 was > 1000 nM; at Cannabinoid receptor 2 [1], 60.9 nM. Moreover, the EC50 on Cannabinoid receptor 2 [2] is 2.1 nM. The Activity with HT-29 is given as 13%.
Consider `O=C(NC1C2CC3CC(C2)CC1C3)c1cc(-c2ccccc2)on1` (stereo unspecified), for which the Ki at Cannabinoid receptor 2 [1] is > 1000 nM.
In the case of `CCCCCOc1ccccc1-c1cc(C(=O)N(CC(C)C)CC(C)C)no1`, the Ki was 33 nM at Cannabinoid receptor 1 and 22.1 nM on Cannabinoid receptor 2 [1].
Regarding `CCCCCOc1ccccc1-c1cc(C(=O)NC23CC4CC(CC2C4)C3)no1`, the figures for the Ratio in the series with Mus musculus [3] and in the series on Mus musculus [10] were 11.5 and 19.9, respectively. The outcome in the series on Mus musculus [4] was inactive. Besides, the outcome with Mus musculus [5] and with Mus musculus [8] was Active. Moreover, the Activity result in the series on Mus musculus [6] was “Non-toxic”; in the series on Mus musculus [7], 92.8%; in the series on Mus musculus [9], 5.6 cm; with HT-29, 20%. Also, the Ratio Ki in the series listed under Homo sapiens was > 111. In addition, the figures for the Ki at Cannabinoid receptor 1 and on Cannabinoid receptor 2 [1] were > 1000 nM and 9 nM, respectively. Moreover, at Cannabinoid receptor 2 [2], the EC50 was determined as 4.8 nM.
As to `CCCCCOc1ccccc1-c1cc(C(=O)NC2CCCCCC2)no1`, the figures for the Ratio in the series on Mus musculus [3] and in the series on Mus musculus [10] were 12.3 and 13.2, respectively. Besides, the result with Mus musculus [4] was inactive. Moreover, the result with Mus musculus [5] and in the series with Mus musculus [8] was Active. Further, the Activity entry in the series on Mus musculus [6] is “Non-toxic”; with Mus musculus [7], 91.8%; in the series on Mus musculus [9] it was 5.4 cm; in the series on HT-29, 34%. Moreover, the Ratio Ki in the series filed under Homo sapiens is > 49. For the same compound, the Ki on Cannabinoid receptor 1 was > 3000 nM; on Cannabinoid receptor 2 [1], 60.8 nM. Besides, the EC50 at Cannabinoid receptor 2 [2] is 11.1 nM.
On to `CCCCCCCCOc1ccccc1-c1cc(C(=O)NC23CC4CC(CC(C4)C2)C3)no1`, for which, at Cannabinoid receptor 2 [1], the Ki is > 1000 nM.
Turning to `CCCCCOc1ccccc1-c1cc(C(=O)NC2CCCCC2)no1`, the Ratio Ki in the series listed under Homo sapiens is > 131. Moreover, the inhibition constant Ki was > 3000 nM at Cannabinoid receptor 1 and 22.8 nM at Cannabinoid receptor 2 [1]. Moreover, at Cannabinoid receptor 2 [2], the EC50 is 1.9 nM. This compound gave an Activity in the series with HT-29 of 37%.
Regarding `CCCCCOc1ccccc1-c1cc(C(=O)Nc2cccc3ccccc23)no1`, the Ki at Cannabinoid receptor 2 [1] was > 1000 nM.
For `CCCCOc1ccccc1-c1cc(C(=O)NC23CC4CC(CC(C4)C2)C3)no1`, the Ratio Ki in the series filed under Homo sapiens was > 8. The values for the Ki at Cannabinoid receptor 1 and on Cannabinoid receptor 2 [1] were > 3000 nM and 369 nM, respectively. Moreover, the EC50 at Cannabinoid receptor 2 [2] was 2.88 nM. This compound had an Activity in the series with HT-29 of 2%.
`O=C(NC12CC3CC(CC(C3)C1)C2)c1cc(-c2ccccc2)on1`: at Cannabinoid receptor 2 [1], the Ki was > 1000 nM.
As for `CCCCCOc1ccccc1-c1cc(C(=O)NC2C3CC4CC(C3)CC2C4)no1` (stereo unspecified), the Ratio Ki in the series filed under Homo sapiens is > 49. The Ki is > 3000 nM on Cannabinoid receptor 1 and 60.1 nM on Cannabinoid receptor 2 [1]. In addition, the EC50 on Cannabinoid receptor 2 [2] turned out to be 14.8 nM. In the series on HT-29, this compound returned an Activity of 0%.
